{"source": "ChEMBL document CHEMBL4513216", "about": "“Probing the Open Global Health Chemical Diversity Library for Multistage-Active Starting Points for Next-Generation Antimalarials” (ACS Infect Dis, 2020)"}
{"test": "Toxicity liver stage against HepG2, at 10uM", "type": "cell-based", "parameters": "test concentration 10 uM, cell line HepG2-A16-CD81EGFP", "conditions": "human, HepG2-A16-CD81EGFP cells; read-out: INHIBITION", "procedure,_shortened": "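Uninfected HepG2-A16-CD81EGFP cells, 3 × 10^3 per well, 1536-well, plated on prespotted compound at 10 μM final, parasite-free screening media added to match infected plates; puromycin 10 μM positive, DMSO 0.5% negative; run in parallel with 48 h PbLuc assay at 37 °C, 5% CO2; viability by CellTiter-Glo luminescence, normalized to controls.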", "units": {"cytotoxicity at 10 µM": "%"}}
{"smiles": "COCCn1cnc2ccc(NC(=O)CCCn3cccn3)cc2c1=O", "cytotoxicity at 10 µM": 6.43}
{"smiles": "CCCc1nnc2sc(-c3cc(C(C)C)n[nH]3)nn12", "cytotoxicity at 10 µM": 17.7}
{"smiles": "COc1ccc(NC(=O)c2cnc(N(C)C3CCCCC3)nc2N)cc1", "cytotoxicity at 10 µM": -3.64}
{"smiles": "Cc1ccccc1N1CC2(CCN(S(=O)(=O)c3cccs3)C2)CC1=O", "note": "(centres undefined)", "cytotoxicity at 10 µM": 14.1}
{"smiles": "O=C(CCC(=O)NCc1cccc(Br)c1)NCCN1CCCC1", "cytotoxicity at 10 µM": 10}
{"smiles": "CCN(c1ccccc1C(=O)O)S(=O)(=O)c1cccc2cccnc12", "cytotoxicity at 10 µM": 1.28}
{"smiles": "Cc1ccc(CNC(=O)c2cc(C)n(C)n2)o1", "cytotoxicity at 10 µM": 0.25}
{"smiles": "CNC(=O)COC(=O)c1ccn(-c2ccc(Cl)c(Cl)c2)n1", "cytotoxicity at 10 µM": 20.9}
{"smiles": "CC(=O)N1CCN(C(=O)c2ccc(-c3cccc(C)c3)[nH]c2=O)CC1", "cytotoxicity at 10 µM": 3.64}
{"smiles": "CC(C)c1cc(NC(=O)CNC2CCc3nc(C(C)C)nn3C2)on1", "note": "(centres undefined)", "cytotoxicity at 10 µM": 0.246}
{"smiles": "O=S(=O)(CCc1ccccc1Cl)CC(O)CO", "note": "(centres undefined)", "cytotoxicity at 10 µM": 10.7}
{"smiles": "COC(C)c1noc(CN(C)c2ncc(Br)cn2)n1", "note": "(centres undefined)", "cytotoxicity at 10 µM": -1.26}
{"smiles": "Cc1c(C2CC2)n[nH]c1NC(=O)C1CCCN(C(=O)NCC(C)C)C1", "note": "(centres undefined)", "cytotoxicity at 10 µM": 13.9}
{"smiles": "CNc1cc2c(nn1)CCN(C(=O)c1ccc(-n3cccn3)nc1)C2", "cytotoxicity at 10 µM": -4.78}
{"smiles": "CCN1CCN(c2ccc(NC(=O)CC(C)C)c(C)c2)CC1", "cytotoxicity at 10 µM": -8.87}
{"smiles": "Cn1cnc2c(-c3cccnc3)nc(C3CCN(S(C)(=O)=O)CC3)cc21", "cytotoxicity at 10 µM": -118}
{"smiles": "c1cncc(CN2CCn3cc(CN4CCCCC4)nc3C2)c1", "cytotoxicity at 10 µM": -102}
{"smiles": "Cc1ccc(N2C[C@H]3OCC[C@H]3[C@H](C(=O)NC3CCCC3)C2)nn1", "cytotoxicity at 10 µM": -75.6}
{"smiles": "Cc1cnc(C(=O)N2C[C@@H](NS(C)(=O)=O)[C@@H]3OCCC[C@@H]32)cn1", "cytotoxicity at 10 µM": -89.7}
{"smiles": "Cc1cc(C(=O)N2CCc3ncc(CN4CCOCC4)n3CC2)no1", "cytotoxicity at 10 µM": 3.76}
{"smiles": "CCc1noc(CNc2nc(-c3cccnc3)nc3c2CCNCC3)n1", "cytotoxicity at 10 µM": 0.562}
{"smiles": "Cc1ccc(CN(C)Cc2cnc(N3CCOCC3)s2)o1", "cytotoxicity at 10 µM": -8.46}
{"smiles": "O=C(c1ccc(-n2cccn2)cc1Cl)N1CCCC(O)(CO)C1", "note": "(centres undefined)", "cytotoxicity at 10 µM": -0.226}
{"smiles": "Cc1cc(=O)c(C(=O)N2CCC(C(O)Cc3ccccc3)CC2)c(C)[nH]1", "note": "(centres undefined)", "cytotoxicity at 10 µM": 12.2}
{"smiles": "CC1=CC[C@@H]2CN(C(=O)c3ccc(-c4nnn(C)n4)cc3)C[C@@H]2C1", "cytotoxicity at 10 µM": 7.16}
{"smiles": "COCc1noc(-c2ccc(N3CCCCC3CCCO)nc2)n1", "note": "(centres undefined)", "cytotoxicity at 10 µM": -3.31}
{"smiles": "CC(C)OC(=O)N1CCC(Cc2ccc(C(=O)O)cc2)C1", "note": "(centres undefined)", "cytotoxicity at 10 µM": 3.38}
{"smiles": "Cc1nc(C(C)C)ncc1C(=O)N1CCC(c2ccccc2C(=O)O)C1", "note": "(centres undefined)", "cytotoxicity at 10 µM": 1.93}
{"smiles": "CC[C@@]1(O)CCN(C(=O)CCSCc2ccc(F)cc2)C[C@H]1O", "cytotoxicity at 10 µM": 0.264}
{"smiles": "Cc1cc(NC(C)c2nncn2C2CCCC2)n2nc(C)cc2n1", "note": "(centres undefined)", "cytotoxicity at 10 µM": 5.99}
{"smiles": "CCn1cncc1Cn1ncc2ccccc2c1=O", "cytotoxicity at 10 µM": 3.7}
{"smiles": "COCCN1CCCC(O)(CN2CCN(Cc3ccncc3)CC2)C1=O", "note": "(centres undefined)", "cytotoxicity at 10 µM": -8.24}
{"smiles": "CSc1cccc(CNC(=O)[C@H]2CNC[C@H](C(=O)N3CCOCC3)C2)c1", "cytotoxicity at 10 µM": -1.74}
{"smiles": "Cc1nc(-c2ccncc2)ncc1C(C)NC(=O)CN1CCCCC1", "note": "(centres undefined)", "cytotoxicity at 10 µM": 1.47}
{"smiles": "CC(=O)NCCCC(=O)N1CCc2[nH]c(-c3ccccc3)nc2C1", "cytotoxicity at 10 µM": -3.73}
{"smiles": "Cn1ccc(C(=O)N2CCC(Cc3cnc4[nH]ccc4c3)CC2)n1", "cytotoxicity at 10 µM": 8.77}
{"smiles": "CNc1cncc(C2CCCN2Cc2ccccn2)n1", "note": "(centres undefined)", "cytotoxicity at 10 µM": 0.0241}
{"smiles": "CC(=O)NC1CCCN(C(=O)NCc2ccc(-c3ccn[nH]3)cc2)C1", "note": "(centres undefined)", "cytotoxicity at 10 µM": -7.84}
{"smiles": "CN(CC(=O)NC1(C#N)CCCC1)C1CCCN(c2cccnn2)C1", "note": "(centres undefined)", "cytotoxicity at 10 µM": -9.75}
{"smiles": "Cc1ncsc1C(=O)NCc1cccs1", "cytotoxicity at 10 µM": -1.89}
{"smiles": "Cc1nc(C)n(CC2CCCN(Cc3nc(C)c(C)o3)C2)n1", "note": "(centres undefined)", "cytotoxicity at 10 µM": -2.68}
{"smiles": "CN1CCCn2c(nc(CNC(=O)c3ccsc3)cc2=O)C1", "cytotoxicity at 10 µM": 3.09}
{"smiles": "COCCNC(=O)C1CN(Cc2cccnc2)Cc2ccnn2C1", "note": "(centres undefined)", "cytotoxicity at 10 µM": -76.1}
{"smiles": "CCS(=O)(=O)N1CCC2(CC1)CN(Cc1ccccn1)C(=O)CO2", "cytotoxicity at 10 µM": 3.01}
